Measured values taken from ChEMBL document CHEMBL1132600.

What was measured:
[1] = target: T1, Fatty-acid amide hydrolase 1 (Rattus norvegicus) (UniProt P97612); assay: Tested for hydrolysis by rat brain microsomal anandamide amidohydrolase (AAH).
T1 sequence (whole entry): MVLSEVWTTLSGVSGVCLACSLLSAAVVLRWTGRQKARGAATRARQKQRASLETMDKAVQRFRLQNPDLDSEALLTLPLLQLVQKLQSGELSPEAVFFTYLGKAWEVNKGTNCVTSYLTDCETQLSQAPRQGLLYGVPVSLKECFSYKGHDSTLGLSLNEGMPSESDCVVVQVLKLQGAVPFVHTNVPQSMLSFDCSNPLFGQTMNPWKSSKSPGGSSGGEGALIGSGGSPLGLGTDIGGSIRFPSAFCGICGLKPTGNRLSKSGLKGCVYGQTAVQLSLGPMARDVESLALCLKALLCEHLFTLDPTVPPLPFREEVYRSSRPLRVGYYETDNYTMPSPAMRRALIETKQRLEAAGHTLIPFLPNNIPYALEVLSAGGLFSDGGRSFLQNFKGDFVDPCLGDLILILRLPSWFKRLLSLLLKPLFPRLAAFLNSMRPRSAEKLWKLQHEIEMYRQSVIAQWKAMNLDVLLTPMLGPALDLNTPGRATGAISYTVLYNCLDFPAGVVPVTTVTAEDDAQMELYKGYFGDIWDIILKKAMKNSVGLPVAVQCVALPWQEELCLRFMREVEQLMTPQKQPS
Outline: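 Substrate at 100 μM (final) with 150 μg rat brain microsomal protein in 50 mM Tris·HCl, 1 mM EDTA, 0.1% BSA, pH 7.4, 37 °C, 15 min with shaking. Stopped with acetonitrile. Products quantified by RP-HPLC: arachidonic acid at 204 nm, or ethanolamine-type amine by OPA precolumn derivatization at 230 nm. Substrate-free blank subtracted. Four experiments in duplicate.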

[2] = Ratio of Vmax value and Km value of the compound.
Outline: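 Sprague–Dawley rat brain microsomes (105000g pellet) at 0.3 mg/mL protein, 37 °C, pH 7.4, BSA as carrier. Varied substrate concentrations, sampled at least four times within the linear initial range. Arachidonic acid formed measured by RP-HPLC (UV 204 nm, calibration curve). Initial velocity vs substrate concentration fitted to Michaelis–Menten.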

| Structure (SMILES) | Rate of hydrolysis (nM min-1 mg-1) [1] | Relative rate of hydrolysis [1] [%] | Vmax / Km (ml min-1 kg-1) [2] | Vmax / Km (ml min-1 mg-1) [2] |
| --- | --- | --- | --- | --- |
| CCCCC/C=C\C/C=C\C/C=C\C/C=C\CCCC(=O)Nc1ccc(O)cc1 | 0.208 | 16 |  |  |
| CCCCC/C=C\C/C=C\C/C=C\C/C=C\CCCC(=O)N[C@@H](C)CC | 0.082 | 6.3 |  |  |
| CCCCC/C=C\C/C=C\CCCCCCCC(=O)N[C@@H](C)CO | 0.27 | 20.5 |  |  |
| CCCCC/C=C\C/C=C\C/C=C\C/C=C\CCCC(=O)NC(C)(C)CO | 0.056 | 4.3 |  |  |
| CCCCC/C=C\C/C=C\C/C=C\C/C=C\CCCC(=O)N(C)CCO | 0 | 0 |  |  |
| CCCCC/C=C\C/C=C\C/C=C\C/C=C\CCCC(=O)NC(C)(C)C | 0.022 | 1.8 |  |  |
| CCCCC/C=C\C/C=C\C/C=C\C/C=C\CCCC(=O)OCC(O)CO (stereo not drawn) | 3.43 | 264 |  |  |
| CCCCC/C=C\C/C=C\C/C=C\C/C=C\CCCC(=O)N[C@H](C)CO | 0.03 |  | 0.011 |  |
| CCCCC/C=C\C/C=C\C/C=C\C/C=C\CCCC(=O)N(CCO)CCO | 0 |  |  |  |
| CCCCC/C=C\C/C=C\C/C=C\C/C=C\CCCC(=O)Nc1ccc(CO)cc1 | 0 | 0 |  |  |
| CCCCC/C=C\C/C=C\C/C=C\C/C=C\CCCC(=O)NCCF | 1.65 | 127 |  |  |
| CCCCC/C=C\C/C=C\C/C=C\C/C=C\CCC(C)(C)C(=O)NCCO | 0.0094 | 0.7 |  |  |
| CCCCC/C=C\C/C=C\C/C=C\C/C=C\CCCC(=O)NC[C@H](C)O | 0.273 | 21 |  |  |
| CCCCC/C=C\C/C=C\C/C=C\C/C=C\CCCC(=O)Nc1cccc(O)c1 | 1.98 | 152 |  |  |
| CCCCCCCCCCCCCCCCCC(=O)NCCO | 0.2 | 15 |  |  |
| CCCCCCCC/C=C\CCCCCCCC(=O)N[C@@H](C)CO | 0.47 | 3.6 |  |  |
| CCCCC/C=C\C/C=C\C/C=C\C/C=C\CCCC(=O)N[C@@H](C)CO | 0.299 |  | 0.049 |  |
| CCCCC/C=C\C/C=C\C/C=C\C/C=C\CCCC(N)=O | 2.85 | 219 |  | 1.24 |
| CCCCC/C=C\C/C=C\C/C=C\C/C=C\CCCC(=O)N[C@H](C)CC | 0 | 0 |  |  |
| CCCCC/C=C\C/C=C\C/C=C\C/C=C\CCCC(=O)NC1CCC(O)CC1 (stereo not drawn) | 0.299 | 2 |  |  |
| CCCCC/C=C\C/C=C\C/C=C\C/C=C\CCCC(=O)Nc1ccccc1O | 2.51 | 193 | 0.43 |  |
| CCCCC/C=C\C/C=C\C/C=C\C/C=C\CCCC(=O)NC[C@@H](C)O | 1.58 | 121 |  |  |
| CCCCC/C=C\C/C=C\C/C=C\C/C=C\CCCC(=O)NCCO | 1.3 |  |  |  |
| CCCCCCCC/C=C\CCCCCCCC(=O)NCCO | 0.79 | 61.1 |  |  |
| CCCCC/C=C\C/C=C\C/C=C\C/C=C\CCCC(=O)OC(CO)CO | 3.27 | 251 |  |  |
| CCCCC/C=C\C/C=C\C/C=C\C/C=C\CCCC(=O)NCC(C)C | 0.025 | 2 |  |  |
| CCCCC/C=C\C/C=C\CCCCCCCC(=O)NCCO | 0.98 |  |  |  |
